Laboratory results as given in ChEMBL document CHEMBL3877325, “Novel salicylanilides from 4,5-dihalogenated salicylic acids: Synthesis, antimicrobial activity and cytotoxicity” (Bioorg Med Chem, 2017).
In brackets after ≈: the same amount, converted by molar mass.

Experiments:
Mycobacterium kansasii [1] = experiment: Antimycobacterial activity against Mycobacterium kansasii isolate 235/80 after 14 days by micromethod; assay type: functional; conditions: isolate 235/80, 336 h
Summary of the method: (§1)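 MIC in Šula's semisynthetic medium at 37 °C, read after 7, 14 and 21 days. Inoculum is strain dilution 10^-4; 235/80 is a collection strain and 6509/96 a clinical isolate. Compounds are added as DMSO solutions at 500, 250, 125, 62.5, 32, 16, 8, 4, 2, 1 and 0.5 µM. INH (in sterile water) and PAS are the reference drugs.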

Mycobacterium avium [2] = experiment: Antimycobacterial activity against Mycobacterium avium My 330/80 after 21 days by micromethod; assay type: functional; conditions: My 330/80, 504 h
Summary of the method: (§2)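 M. avium My 330/80 (collection strain) inoculated at 10^-5 dilution into Šula's semisynthetic medium. Compounds added from DMSO solutions at 500, 250, 125, 62.5, 32, 16, 8, 4, 2, 1 and 0.5 µM. MIC determined by micromethod at 37 °C, read after 14 and 21 days.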

Mycobacterium kansasii [3] = experiment: Antimycobacterial activity against Mycobacterium kansasii isolate 235/80 after 7 days by micromethod; assay type: functional; conditions: isolate 235/80, 168 h; summary of the method: as §1
Mycobacterium kansasii [4] = experiment: Antimycobacterial activity against Mycobacterium kansasii isolate 6509/96 after 21 days by micromethod; assay type: functional; conditions: isolate 6509/96, 504 h; summary of the method: as §1
[5] = Cytotoxicity against human HepG2 cells assessed as reduction in cell viability after 24 hrs by MTS assay; assay type: toxicity, cell-based
Summary of the method: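 HepG2 cells (passages 33-37) are grown in MEM with 10% FBS, L-glutamine and non-essential amino acids. They are seeded at 1 × 10^4 cells/well and treated next day with 0.1-100 µM in triplicate for 24 h at 37 °C, 5% CO2. MTS reagent is added for 2 h and A490 read.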

Mycobacterium avium [6] = experiment: Antimycobacterial activity against Mycobacterium avium My 330/80 after 14 days by micromethod; assay type: functional; conditions: My 330/80, 336 h; summary of the method: as §2
Mycobacterium kansasii [7] = experiment: Antimycobacterial activity against Mycobacterium kansasii isolate 235/80 after 21 days by micromethod; assay type: functional; conditions: isolate 235/80, 504 h; summary of the method: as §1
Mycobacterium kansasii [8] = experiment: Antimycobacterial activity against Mycobacterium kansasii isolate 6509/96 after 7 days by micromethod; assay type: functional; conditions: isolate 6509/96, 168 h; summary of the method: as §1
Mycobacterium kansasii [9] = experiment: Antimycobacterial activity against Mycobacterium kansasii isolate 6509/96 after 14 days by micromethod; assay type: functional; conditions: isolate 6509/96, 336 h; summary of the method: as §1
[10] = Selectivity index, ratio of IC50 for human HepG2 cells to MIC for Mycobacterium tuberculosis H37Rv after 21 days; assay type: toxicity, cell-based; conditions: HepG2 cells versus Mycobacterium tuberculosis H37Rv, read-out: Selectivity Index
Summary of the method: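 HepG2 cells (passages 33-37) seeded at 1 × 10^4 per well and treated next day with 0.1–100 µM in triplicate. After 24 h at 37 °C, 5% CO2, MTS reagent added for 2 h and absorbance read at 490 nm. IC50 taken from viability relative to untreated control, then divided by the 21-day H37Rv MIC.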

[11] = system: Mycobacterium tuberculosis; experiment: Antimycobacterial activity against Mycobacterium tuberculosis H37Rv My 331/88 after 14 days by micromethod; assay type: functional; conditions: H37Rv My 331/88, 336 h
Summary of the method: (§3)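 MIC micromethod in Šula's semisynthetic medium at 37 °C, read after 14 and 21 days. Compounds added as DMSO solutions at 500 down to 0.5 µM (twofold-type series: 500, 250, 125, 62.5, 32, 16, 8, 4, 2, 1, 0.5 µM). Isoniazid standard given in sterile water.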

[12] = system: Mycobacterium tuberculosis; experiment: Antimycobacterial activity against Mycobacterium tuberculosis H37Rv My 331/88 after 21 days by micromethod; assay type: functional; conditions: H37Rv My 331/88, 504 h; summary of the method: as §3

SMILES	MIC (Mycobacterium kansasii [1])	MIC (Mycobacterium avium [2])	MIC (Mycobacterium kansasii [3])	MIC (Mycobacterium kansasii [4])	IC50 at 24 h [5]	MIC (Mycobacterium avium [6])	MIC (Mycobacterium kansasii [7])	MIC (Mycobacterium kansasii [8])	MIC (Mycobacterium kansasii [9])	selectivity ratio at 504 h [10]	MIC [11]	MIC [12]
O=C(Nc1ccc(Br)cc1)c1cc(Cl)c(Cl)cc1O	8 µM (≈ 2.89 µg/mL)	32 µM (≈ 11.6 µg/mL)	8 µM (≈ 2.89 µg/mL)	8 µM (≈ 2.89 µg/mL)	21.4 µM	32 µM (≈ 11.6 µg/mL)	8 µM (≈ 2.89 µg/mL)	8 µM (≈ 2.89 µg/mL)	8 µM (≈ 2.89 µg/mL)	5.35	2 µM (≈ 0.722 µg/mL)	4 µM (≈ 1.44 µg/mL)
O=C(Nc1cc(C(F)(F)F)cc(C(F)(F)F)c1)c1cc(Br)c(Cl)cc1O	8 µM (≈ 3.7 µg/mL)	32 µM (≈ 14.8 µg/mL)	8 µM (≈ 3.7 µg/mL)	8 µM (≈ 3.7 µg/mL)	5.07 µM	16 µM (≈ 7.4 µg/mL)	8 µM (≈ 3.7 µg/mL)	8 µM (≈ 3.7 µg/mL)	8 µM (≈ 3.7 µg/mL)	1.27	2 µM (≈ 0.925 µg/mL)	4 µM (≈ 1.85 µg/mL)
O=C(Nc1ccc(Cl)c(Cl)c1)c1cc(Br)c(Cl)cc1O	8 µM (≈ 3.16 µg/mL)	125 µM (≈ 49.4 µg/mL)	8 µM (≈ 3.16 µg/mL)	8 µM (≈ 3.16 µg/mL)	7.65 µM	125 µM (≈ 49.4 µg/mL)	8 µM (≈ 3.16 µg/mL)	8 µM (≈ 3.16 µg/mL)	8 µM (≈ 3.16 µg/mL)	1.91	2 µM (≈ 0.791 µg/mL)	4 µM (≈ 1.58 µg/mL)
O=C(Nc1ccc(C(F)(F)F)cc1)c1cc(Br)c(Cl)cc1O	4 µM (≈ 1.58 µg/mL)	62.5 µM (≈ 24.7 µg/mL)	4 µM (≈ 1.58 µg/mL)	4 µM (≈ 1.58 µg/mL)	11 µM	32 µM (≈ 12.6 µg/mL)	4 µM (≈ 1.58 µg/mL)	4 µM (≈ 1.58 µg/mL)	4 µM (≈ 1.58 µg/mL)	5.52	1 µM (≈ 0.395 µg/mL)	2 µM (≈ 0.789 µg/mL)
O=C(Nc1ccc(Br)cc1)c1cc(Br)c(Cl)cc1O	8 µM (≈ 3.24 µg/mL)	32 µM (≈ 13 µg/mL)	4 µM (≈ 1.62 µg/mL)	8 µM (≈ 3.24 µg/mL)	10.8 µM	32 µM (≈ 13 µg/mL)	8 µM (≈ 3.24 µg/mL)	8 µM (≈ 3.24 µg/mL)	8 µM (≈ 3.24 µg/mL)	2.71	2 µM (≈ 0.811 µg/mL)	4 µM (≈ 1.62 µg/mL)
O=C(Nc1ccc(Cl)c(Cl)c1)c1cc(Cl)c(Cl)cc1O	8 µM (≈ 2.81 µg/mL)	62.5 µM (≈ 21.9 µg/mL)	4 µM (≈ 1.4 µg/mL)	8 µM (≈ 2.81 µg/mL)	12.4 µM	62.5 µM (≈ 21.9 µg/mL)	8 µM (≈ 2.81 µg/mL)	8 µM (≈ 2.81 µg/mL)	8 µM (≈ 2.81 µg/mL)	6.21	2 µM (≈ 0.702 µg/mL)	2 µM (≈ 0.702 µg/mL)
O=C(Nc1ccc(C(F)(F)F)cc1)c1cc(Cl)c(Cl)cc1O	8 µM (≈ 2.8 µg/mL)	62.5 µM (≈ 21.9 µg/mL)	4 µM (≈ 1.4 µg/mL)	8 µM (≈ 2.8 µg/mL)	9.87 µM	62.5 µM (≈ 21.9 µg/mL)	8 µM (≈ 2.8 µg/mL)	4 µM (≈ 1.4 µg/mL)	8 µM (≈ 2.8 µg/mL)	4.94	2 µM (≈ 0.7 µg/mL)	2 µM (≈ 0.7 µg/mL)
O=C(Nc1cc(C(F)(F)F)cc(C(F)(F)F)c1)c1cc(Cl)c(Cl)cc1O	8 µM (≈ 3.34 µg/mL)	32 µM (≈ 13.4 µg/mL)	8 µM (≈ 3.34 µg/mL)	16 µM (≈ 6.69 µg/mL)	4.86 µM	32 µM (≈ 13.4 µg/mL)	16 µM (≈ 6.69 µg/mL)	8 µM (≈ 3.34 µg/mL)	16 µM (≈ 6.69 µg/mL)	2.43	2 µM (≈ 0.836 µg/mL)	2 µM (≈ 0.836 µg/mL)
O=C(Nc1ccc(Br)cc1)c1cc(Br)ccc1O [DIBROMSALAN]	8 µM (≈ 2.97 µg/mL)	16 µM (≈ 5.94 µg/mL)	4 µM (≈ 1.48 µg/mL)	8 µM (≈ 2.97 µg/mL)	23.6 µM	16 µM (≈ 5.94 µg/mL)	8 µM (≈ 2.97 µg/mL)	8 µM (≈ 2.97 µg/mL)	8 µM (≈ 2.97 µg/mL)	5.9	4 µM (≈ 1.48 µg/mL)	4 µM (≈ 1.48 µg/mL)
O=C(Nc1cc(C(F)(F)F)cc(C(F)(F)F)c1)c1cc(Cl)ccc1O [IMD-0354]	16 µM (≈ 6.14 µg/mL)	32 µM (≈ 12.3 µg/mL)	8 µM (≈ 3.07 µg/mL)	16 µM (≈ 6.14 µg/mL)	10.2 µM	32 µM (≈ 12.3 µg/mL)	16 µM (≈ 6.14 µg/mL)	8 µM (≈ 3.07 µg/mL)	16 µM (≈ 6.14 µg/mL)	1.27	4 µM (≈ 1.53 µg/mL)	8 µM (≈ 3.07 µg/mL)
